In ChEMBL document CHEMBL1138014, “1-(2-Aminoethyl)-3-(arylsulfonyl)-1H-indoles as novel 5-HT6 receptor ligands” (Bioorg Med Chem Lett, 2004):

How the values were obtained:
Type in all cases: cell-based
[1] = target: T1, 5-hydroxytryptamine receptor 6 (Homo sapiens, UniProt P50406); assay: Binding affinity against human 5-hydroxytryptamine 6 receptor transfected in HeLa cells
[2] = target: T1, 5-hydroxytryptamine receptor 6; assay: Percent inhibitory activity against human 5-hydroxytryptamine 6 receptor transfected in HeLa cells at 1 uM
[3] = target: T1, 5-hydroxytryptamine receptor 6; assay: Inhibitory concentration against human 5-hydroxytryptamine 6 receptor transfected in HeLa cells in cAMP assay
Procedure, shortened: (§1)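 Human 5-HT6 receptor stably transfected into HeLa cells. Cells were washed with Krebs buffer, then preincubated for 5 min at 37°C in Krebs with 500 µM IBMX. They were then exposed to test compound (0.1–10,000 nM) for 10 min at 37°C. The reaction was stopped with 0.5 M perchloric acid, and intracellular cAMP was measured by scintillation proximity radioimmunoassay.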

[4] = target: T1, 5-hydroxytryptamine receptor 6; assay: Inhibitory potency against human 5-hydroxytryptamine 6 receptor transfected in HeLa cells in cAMP assay; procedure, shortened: as §1

T1 sequence (P50406 whole entry): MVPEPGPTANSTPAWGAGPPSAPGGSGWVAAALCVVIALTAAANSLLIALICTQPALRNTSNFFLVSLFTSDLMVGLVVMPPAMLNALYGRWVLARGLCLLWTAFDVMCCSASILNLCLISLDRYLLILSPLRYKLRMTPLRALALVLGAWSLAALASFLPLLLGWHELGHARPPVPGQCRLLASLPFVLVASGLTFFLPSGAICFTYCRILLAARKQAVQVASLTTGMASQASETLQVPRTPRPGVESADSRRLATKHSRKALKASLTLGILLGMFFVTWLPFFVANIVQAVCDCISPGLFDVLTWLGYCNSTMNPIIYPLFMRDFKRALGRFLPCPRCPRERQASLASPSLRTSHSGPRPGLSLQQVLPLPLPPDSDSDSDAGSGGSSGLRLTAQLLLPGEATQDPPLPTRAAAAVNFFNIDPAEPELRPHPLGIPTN

Row | SMILES | Ki [1] | inhibition [2] | IC50 [3] | Imax [4]
1 | CNCCc1cn(S(=O)(=O)c2ccccc2)c2ccccc12 | 5 nM |  |  | 
2 | NCCn1cc(S(=O)(=O)c2ccccc2)c2cc(F)ccc21 | 27 nM |  |  | 
3 | COc1cccc2c(S(=O)(=O)c3ccccc3)cn(CCN(C)C)c12 |  |  | 23 nM | 80.5%
4 | COc1ccc2c(c1)c(S(=O)(=O)c1ccccc1)cn2CCN |  | 86% |  | 
5 | NCCc1cn(S(=O)(=O)c2ccccc2)c2ccccc12 | 10.3 nM |  |  | 

Second part, the molecule after the results:

Row | Ki [1] | inhibition [2] | IC50 [3] | Imax [4] | SMILES
6 | 15.5 nM |  |  |  | CNCCn1cc(S(=O)(=O)c2ccccc2)c2ccccc21
7 |  | 78% |  |  | COc1ccc2c(S(=O)(=O)c3ccccc3)cn(CCN)c2c1
8 | 3.7 nM |  | 47 nM | 97% | CN(C)CCn1cc(S(=O)(=O)c2cccc3ccccc23)c2ccccc21
9 | 5.7 nM |  | 359 nM | 97% | CNCCn1cc(S(=O)(=O)c2cccc3ccccc23)c2ccccc21
10 |  |  | 792 nM | 100% | CN(C)CCn1cc(S(=O)(=O)c2ccccc2OC(F)(F)F)c2ccccc21
11 |  | 42% |  |  | CN(C)CCn1cc(S(=O)(=O)c2ccccc2)c2ccc(C#N)cc21
12 |  | 55% |  |  | COc1ccc2c(c1)c(S(=O)(=O)c1ccccc1)cn2CCN1CCCCC1
